# Compounds with a hit are over-represented: about 1.8% of the library has one in this group of screens.
# APJ antagonist – APJ receptor antagonism | P35414 | CHO-K1 APJ beta-arrestin complementation, luminescence | inhibition, % at 20 µM | 0.32% of 330,000 active;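 active = inhibition above about 40% at 20 µM, limit read from the data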;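 note: cells challenged with 10 nM apelin-13 agonist together with compound; plate controls were apelin-13 plus DMSO wells for no effect and DMSO wells lacking apelin-13 for full effect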
# APJ agonist – agonists of human APJ apelin receptor. P35414. CHO-K1 APJ PathHunter beta-arrestin, luminescence; 0% DMSO wells, 100% apelin. activation, % at 20 µM. 0.11% of 330,000 active. AID 2520;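 active = activation more than six SD over the plate average, tested at 20 µM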;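 note: 0% = DMSO alone and 100% = apelin-13 at 10 nM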
#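 Assay system: engineered CHO-K1 APJ arrestin reporter cells; Amount: 1000 CHO-K1 reporter cells seeded per well; Dosing: one dose, 20 µM compound, 1% DMSO; Times: compound stimulation 90 min at 25 °C, detection 60 min; Measured by: luminescent beta-gal fragment complementation, chemiluminescent substrate; Read-out: APJ–arrestin association signal; Controls: DMSO vs Apelin-13 10 nM.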
# Beta2AR agonist – activates human beta-2 adrenergic receptor causing internalization. P07550. Am2.2-beta2AR cells, FAP receptor internalization, flow cytometry. response, % (concentration not given with the values). 0.43% of 340,000 active. AID 504454;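 active = response above a set limit, near 3 SD of response in nonfluorescent compounds, cut at about 42% in these data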
# Target sequence (P07550 whole entry, looked up): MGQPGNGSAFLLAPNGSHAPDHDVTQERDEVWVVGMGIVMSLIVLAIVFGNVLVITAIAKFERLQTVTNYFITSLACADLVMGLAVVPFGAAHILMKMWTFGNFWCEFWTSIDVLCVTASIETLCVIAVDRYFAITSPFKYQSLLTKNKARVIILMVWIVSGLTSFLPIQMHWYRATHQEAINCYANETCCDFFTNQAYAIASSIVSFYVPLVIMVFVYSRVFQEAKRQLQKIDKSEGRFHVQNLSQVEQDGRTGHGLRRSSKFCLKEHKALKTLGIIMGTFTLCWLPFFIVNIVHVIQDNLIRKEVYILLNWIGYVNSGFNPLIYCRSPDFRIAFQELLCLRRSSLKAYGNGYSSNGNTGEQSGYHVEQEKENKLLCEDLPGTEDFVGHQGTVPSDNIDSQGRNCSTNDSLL
# EBI2 block – EBI2 (human) antagonism. AID 651636. 0.81% of 360,000 active. inhibition, % at 5 µM. P32249. EBI2 beta-arrestin recruitment, luminescence, 7a,25-OHC stimulated; in the data active = inhibition above about 38%;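 note: enzyme fragment complementation signal reports receptor beta-arrestin coupling in cells; 0% = agonist plus DMSO wells and 100% = wells without agonist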
# CXCR6 inh – blocks human CXCR6 beta-arrestin recruitment; inhibition, % at 20 µM; CHO-K1 PathHunter CXCR6 beta-arrestin, luminescence; AID 602244; 0.36% of 360,000 active; in the data active = inhibition above about 34%, passing the limit was not always enough;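 note: antagonist mode with CXCL16 agonist at 10 nM final; 0% = 10 nM CXCL16 with DMSO and 100% = unstimulated wells without agonist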
# CCR6 antag – antagonists of human CCR6 receptor. P51684. CHO-K1 CCR6 PathHunter beta-arrestin, luminescence, CCL20-stimulated. inhibition, % at 20 µM. 0.49% of 340,000 active. AID 493098;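 active = compounds whose inhibition of the agonist-driven luminescence signal at 20 µM reaches about 50%, limit read from the data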;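 note: cells stimulated with CCL20 at 14 nM final; plate controls were DMSO with CCL20 for no effect and DMSO without agonist for full effect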
# Beta2AR ag CP1 – activates human beta-2 adrenergic receptor | shares compounds with Beta2AR agonist | Am2.2-beta2AR cells, FAP surface receptor, flow cytometry; stronger effect = lower value | percent response (surface receptor), % at 10 µM | 25% of 1,100 active;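 active = surface receptor percent response at or below 58%, roughly 3 SD from nonfluorescent compounds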
# FAP fluor counter – counter-screen for beta-2AR agonists: fluorescence in Am2.2 cells | shares compounds with Beta2AR agonist | FAP fluorogen flow cytometry, fluorescence counterscreen; stronger effect = lower value | calls only at 10 µM | 1,100 tested, under 10 active | AID 588765;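 active = percent response below a set limit in fluorescence channel 1 and below 50% in channel 8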
# Starred values were filed as active, the others as inactive; i = inactive; / = no result shown; + = active, no number.
SMILES,APJ antagonist,APJ agonist,Beta2AR agonist,EBI2 block,CXCR6 inh,CCR6 antag,Beta2AR ag CP1,FAP fluor counter
O=C(Nc1ccc(NC(=O)c2ccccc2F)cc1)c1cccs1,-3,-2,0,0,-6,4,113,i
COc1cccc(NC(=O)CN(C)C(=O)CSc2ccc3c(c2)OCCO3)c1,2,-1,6,-5,8,14,/,/
O=C1NC(=S)SC1=Cc1ccccn1,/,/,/,6,15,/,/,/
CN(c1ccccc1)c1ccc(/C=N/NC(=O)CC#N)cc1,-11,2,-6,-1,-3,13,104,i
O=C(CCNC(=O)C1CCN(S(=O)(=O)c2ccccc2)CC1)Nc1ccccc1,6,5,48*,15,3,17,107,i
COc1ccc(C2C(C#N)=C(N)Oc3cc(N)ccc32)cc1 (centres undefined),-25,4,-2,2,2,2,/,/
CCOc1ccccc1-c1nc(-c2ccc(NC(=O)c3ccc(Br)o3)cc2)no1,-17,3,/,/,/,-12,/,/
CC(C)Cc1nnc(NC(=O)C2=COCCO2)s1,-3,1,-1,-5,-6,0,/,/
CCCCOc1ccc(C(=O)N2CCN(c3ccc(N4CCOCC4)nn3)CC2)cc1,12,4,4,7,-2,9,/,/
Cc1ccc(C(C)C)c(OCCNCCc2ccccc2)c1,-16,-2,26,1,-3,1,/,/
COc1cccc2sc3cc(C#CC4(O)CCCCC4)ccc3c(=O)c12,2,-2,50*,28,-2,5,98,i
CCCc1cc(=O)[nH]c(SCC(=O)NC2(C#N)CCCCC2)n1,-3,-2,9,0,6,1,/,/
NC(=O)c1ccccc1OCc1nnc(-c2ccccc2Br)o1,12,-5,-10,2,1,-1,119,i
Fc1ccc(-c2nn(-c3ccccc3)cc2CNCc2ccccc2)cc1,10,-2,44*,-3,-4,11,91,i
Clc1ccc(-n2nnnc2Sc2ncnc3sccc23)cc1,0,-3,54*,-51,-5,38,35*,i
COc1cccc(N(C(=O)c2snc(C(N)=O)c2N)C(C(=O)NCC2CCCO2)c2ccc3ncccc3c2)c1 (centres undefined),-5,-3,-20,12,-5,3,/,/
COc1ccccc1-c1cc(C(F)(F)F)nc(S(=O)(=O)CCCC(=O)NC(C)C)n1,5,1,98*,-12,16,14,54*,i
CCCCCCCCCCOC(=O)Cn1c(COc2ccccc2OC)[n+](C)c2ccccc21,3,-1,16,-12,-14,29,107,i
Cc1noc(C)c1COc1ccccc1C(=O)N1CCN(S(=O)(=O)c2ccccc2Br)CC1,/,/,71*,-4,3,2,92,i
Oc1ccccc1Nc1nc(NCC2CCCO2)c2ccccc2n1 (centres undefined),0,5,47*,-13,-5,6,8.6*,+
CSc1ncc(Cl)c(C(=O)Nc2ccc(S(=O)(=O)Nc3nccc(C)n3)cc2)n1,10,-8,-5,3,4,20,/,/
CCCOC(=O)C1=C(C)NC2=C(C(=O)CCC2)C1c1cccs1 (centres undefined),-3,-3,-5,2,2,2,/,/
CC(=O)Nc1ccc(NC(=O)CN2C(=O)COc3ccc(S(=O)(=O)N4CCOCC4)cc32)cc1,19,-5,4,-2,-1,7,/,/
O=C(CSc1ccccc1)N1CCCC(N2CCN(c3cccc(Cl)c3)CC2)C1 (centres undefined),7,-2,-11,16,-4,/,/,/
COc1ccc(CCNC(=O)Cc2cccc(C(F)(F)F)c2)cc1OC,6,1,83*,-4,4,11,102,i
SMILES,APJ antagonist,APJ agonist,Beta2AR agonist,EBI2 block,CXCR6 inh,CCR6 antag,Beta2AR ag CP1,FAP fluor counter
CCOC(=O)COc1cccc2c(=O)n(CC(=O)NCCc3ccccc3)ccc12,13,-3,44*,-4,0,-6,85,i
CC1(C)CC(=O)C=C(C(=O)N2CCCC(C(=O)c3cccc(C(F)(F)F)c3)C2)O1 (centres undefined),8,1,6,-1,-6,15,/,/
Cc1ccc(-n2ncc(C(=O)Nc3cc(Cl)cc(Cl)c3)c2C2CCNCC2)cc1C,/,/,56*,31,-8,-1,76,i
CCn1c(COc2ccc(Cl)cc2)nnc1SCc1ccc(C#N)cc1,5,0,44*,5,-1,13,64,i
O=C(CCS(=O)(=O)c1ccccc1)Nc1nc2c(s1)COc1ccccc1-2,13,-3,59*,19,3,26,101,i
Oc1ccccc1Nc1nc(NCc2ccco2)c2ccccc2n1,-12,0,51*,-11,-8,10,23*,i
COc1ccc(S(=O)(=O)N2CCCN(CC(=O)Nc3ccc(OC)c(Cl)c3)CC2)cc1,7,1,5,21,-18,3,/,/
NCc1csc(NC(=O)Nc2cccc(C(F)(F)F)c2)n1,/,/,/,8,-8,/,/,/
COc1ccc(Cc2nnc(SC)n2-c2ccc(F)cc2)cc1OC,/,/,/,2,3,/,/,/
Cc1ccc(Nc2nc(-c3c(C)nc4ccccn34)cs2)cc1,0,-1,43*,65*,-8,-12,88,i
Cc1ccc(C(=O)c2ccccc2C(=O)OCC(=O)N2CCCC2)cc1,11,-4,1,-2,-5,8,107,i
CCn1nc(NS(=O)(=O)c2ccc(NC(C)=O)cc2)c2cc3ccc(C)cc3nc21,14,-1,15,6,13,25,/,/
CCN(c1ccc2c(c1)OCO2)S(=O)(=O)c1cc(Br)cc2c1N(C(C)=O)CC2,1,-2,80*,-2,-7,19,47*,i
O=C(c1ccco1)N1CCN(S(=O)(=O)/C=C/c2ccccc2)CC1,6,-3,-9,7,-9,-10,/,/
CCOc1ncccc1C(=O)Nc1ccc(-c2ccc3nnc(C)n3n2)cc1,-10,-3,44*,4,-4,-10,107,i
Cc1ccc(S(=O)(=O)N2C[C@H]3C(=O)C[C@@H](c4cccs4)N(S(=O)(=O)c4ccc(C)cc4)[C@H]3C[C@H]2c2ccccc2)cc1,/,/,/,2,4,/,/,/

# Compound activity (PubChem)
